Test results: PMC8607274 (Translational Oncology, 2021)

Columns and labels:
[1] = test system: various cancer cell lines; conditions: cited from earlier work
PA1 cells [2] = assay: Spectrometric ROS measurement; assay type: cell-based
How it was run: (§1)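 Plate-reader ROS: 20,000 cells/well plated; after 24 h washed in PBS. Incubated 1 h in PBS with 10 µM H2DCFDA plus various test-compound concentrations, with or without 20 mM NAC. Fluorescence read at ex 485/em 535. 200 µM H2O2 as positive control.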

A2780 cells [3] = assay: Cell viability assay with ST03 and NAC; assay type: cell-based; conditions: 20 mM NAC, 20 nM ST03, 24 h
PA1 cells [4] = assay: Cell viability assay with ST03 and NAC; assay type: cell-based; conditions: 20 mM NAC, 20 nM ST03, 24 h
A2780 cells [5] = assay: Spectrometric ROS measurement; assay type: cell-based
How it was run: as §1

PA1 cells [6] = assay: Cell cycle analysis; assay type: cell-based; conditions: 48 h
How it was run: (§2)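 Cells seeded at 1 × 10^5/well, then treated next day with 10, 50 or 75 nM for 48 h. PI (4 µg/ml) added for 5 min at RT. 10,000 events acquired by flow cytometry.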

Solubility in 0.6 N HCl = assay type: physicochemical
PA1 cells [7] = assay: Transwell migration assay; assay type: cell-based; conditions: 40 nM, 48 h treatment, 5 h migration
How it was run: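 PA1 cells pretreated with various test-compound concentrations for 48 h, then 1 × 10^5 seeded into 8 µm-pore inserts in serum-free medium, complete medium below, 5 h. Inserts washed in PBS and fixed in 70% ethanol; non-migrated inner cells removed with cotton. Cells stained with 0.2% crystal violet, imaged and quantified by image analysis.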

[8] = test system: Ehrlich ascites carcinoma (EAC) solid tumor; assay: Antitumor activity in EAC solid tumor mice; assay type: in vivo, Swiss albino mice
How it was run: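 EAC cells maintained by intraperitoneal passage in mice every 7 days. Day-7 ascites cells were diluted in PBS, and 1 × 10^6 cells were injected subcutaneously into the thigh. On day 7, caliper-measured tumours were allocated to groups of equal mean size, 5 animals/group, repeated three times (n = 15). Groups: untreated control or test compound 10 mg/kg b.wt i.p. every alternate day. Tumour size and body weight were recorded every alternate day; V = (ab2)/2.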

A2780 cells [9] = assay: Real time PCR of mitochondrial OXPHOS genes; assay type: cell-based; conditions: 48 h
How it was run: (§3)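 Total RNA extracted from cells treated with various test-compound concentrations. 2 µg RNA reverse-transcribed to cDNA. qPCR run in triplicate with primers for ND2, CYTB and ATPase 6.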

A2780 cells [10] = assay: Cell cycle analysis; assay type: cell-based; conditions: 48 h
How it was run: as §2

PA1 cells [11] = assay: Intracellular ROS, H2DCFDA flow cytometry; assay type: cell-based
How it was run: (§4)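 Intracellular ROS: 1 × 10^5 cells per 35 mm dish exposed to test compound for 10, 20 and 30 min. Harvested, washed in PBS, stained with H2DCFDA for 30 min and analysed by flow cytometry. H2O2-treated cells as positive control. ROS taken as the histogram shift in median fluorescence intensity versus vehicle control.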

[12] = Bioavailability study, plasma concentration by HPLC-UV; assay type: in vivo, Swiss albino mice
How it was run: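 Swiss albino mice, n = 2/group, single oral or i.p. dose: test compound 10 mg/kg b.wt, curcumin 20 mg/kg b.wt. Blood sampled at 5, 10, 15 min and 1, 3, 6, 12, 24 h. Plasma protein-precipitated with an equal volume of acetonitrile. HPLC-UV at 1 mL/min, room temperature, detection 312 nm (test compound) or 369 nm (curcumin). Calibration curve in mouse plasma, 1–100 µM. Mean per time point.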

PA1 cells [13] = assay: Real time PCR of mitochondrial OXPHOS genes; assay type: cell-based; conditions: 48 h
How it was run: as §3

[14] = Toxicity in experimental animals; assay type: in vivo, Swiss albino mice
A2780 cells [15] = assay: JC-1 mitochondrial membrane potential assay; assay type: cell-based; conditions: 10, 50, 75 nM; 48 h
How it was run: (§5)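 After 48 h test-compound treatment, cells were harvested and resuspended in staining buffer containing JC-1, 20 min in the dark at 37 °C, 5% CO2. Then resuspended in fresh buffer; 10,000 events acquired by flow cytometry. Valinomycin as positive control.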

EAC tumor tissue = assay: Histology; assay type: in vivo, Swiss albino mice; conditions: ST03 post-treatment
How it was run: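 Tumour and organs (kidney, liver, spleen) collected at study end and fixed; paraffin sections (10 µm) H&E-stained. PCNA IHC on 5 µm tumour sections: 3% H2O2 in PBS, antigen retrieval by boiling in 10 mM sodium citrate pH 6. Blocked with 5% goat serum/1% BSA for 30 min. Mouse anti-PCNA 1:100 (1 h RT or overnight 4 °C), biotinylated anti-mouse IgG 1:200, streptavidin-HRP 1:1000, DAB-H2O2.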

[16] = test system: Ehrlich ascites carcinoma (EAC) solid tumor; assay: Chemopreventive effect in EAC solid tumor mice; assay type: in vivo, Swiss albino mice
How it was run: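 Subcutaneous EAC thigh tumour model (1 × 10^6 cells). The treated group got 15 alternate-day doses of test compound (10 mg/kg b.wt) before tumour injection, none at inoculation, then 15 further doses after tumour injection. Compared with untreated controls, n = 5/group. Tumour volume was measured from day 7 after tumour injection, with body weight and physiological parameters. Two independent experiments.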

A2780 = assay: Cytotoxicity on ovarian cancer cells compared to curcumin; assay type: cell-based
MCF7 = assay: MTT assay of human breast cancer cell lines; assay type: cell-based; conditions: 48 hours
A2780 cells [17] = assay: Immunoblotting of apoptosis-related proteins; assay type: cell-based
How it was run: (§6)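 Treated and control cells lysed in RIPA buffer with protease inhibitors; protein measured by Bradford. 40 µg resolved by SDS-PAGE and transferred to PVDF. Bands probed with antibodies, detected by enhanced chemiluminescence and quantified by densitometry.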

A2780 cells [18] = assay: Intracellular ROS, H2DCFDA flow cytometry; assay type: cell-based; conditions: 75 nM
How it was run: as §4

PA1 cells [19] = assay: Immunoblotting of apoptosis-related proteins and MMP1; assay type: cell-based
How it was run: as §6

PA-1 cells = assay: Cytotoxicity on ovarian cancer cells compared to curcumin; assay type: cell-based
[20] = test system: human breast cancer cell lines (MDA-MB-231, MDA-MB-468, MCF7); assay: MTT assay of human breast cancer cell lines; assay type: cell-based; conditions: 48 h, read-out: IC50 (cytotoxicity)
PA1 cells [21] = assay: JC-1 mitochondrial membrane potential assay; assay type: cell-based; conditions: 10, 50, 75 nM; 48 h
How it was run: as §5

tumor = conditions: cited from earlier work
xenograft models = conditions: twice-daily, nude mice; cited from earlier work
[22] = Swiss albino, mouse, plasma, ip, 10 mg/kg
[23] = Swiss albino, mouse, plasma, po, 10 mg/kg
[24] = Swiss albino, mouse, plasma, ip, 20 mg/kg
[25] = Swiss albino, mouse, plasma, po, 20 mg/kg

## O=C1/C(=C/c2ccccc2)CN(C(=O)C(=O)N2C/C(=C\c3ccccc3)C(=O)/C(=C/c3ccccc3)C2)C/C1=C\c1ccccc1 [1,2-bis[(3E,5E)−3,5-dibenzylidene-4-oxo-1-piperidyl]ethane-1,2-dione, reference compound]
[1]; multiple cancer cell lines in vitro
  cytotoxic potency compared with curcumin: greater potency than the parent compound curcumin

## CC(=O)N[C@@H](CS)C(=O)O [NAC, N-acetylcysteine, reference compound]
PA1 cells [2]; 20 mM NAC with ST03
  effect of NAC on ST03 induced ROS: blocked ST03 induced increase in ROS
A2780 cells [3]
  cell death with ST03 in presence of NAC: decrease in cell death
PA1 cells [4]
  cell death with ST03 in presence of NAC: decrease in cell death
A2780 cells [5]; 20 mM NAC with ST03
  effect of NAC on ST03 induced ROS: blocked ST03 induced increase in ROS

## O=C1/C(=C/c2ccccc2Cl)CN(C(=O)C(=O)N2C/C(=C\c3ccccc3Cl)C(=O)/C(=C/c3ccccc3Cl)C2)C/C1=C\c1ccccc1Cl [ST03, 1,2-bis[(3E,5E)-3,5-bis[(2-chlorophenyl)methylene]-4-oxo-1-piperidyl]ethane-1,2-dione]
PA1 cells [6]; 50 nM
  cells accumulated at the sub G0/G1 stage: ~70%
PA1 cells [6]; 10, 50, 75 nM
  cell cycle arrest: no notable cell cycle arrest
Solubility in 0.6 N HCl
  solubility: completely soluble
PA1 cells [2]; 20 mM ST03 as printed, 20 nM
  time to peak ROS levels: 1 h
PA1 cells [7]
  reduction in migration: 60%
[8]; 10 mg/kg b.wt i.p.
  spleen size vs untreated animals: reduction in spleen size
[8]; 10 mg/kg b.wt i.p. every alternate day from day 7, 25 days
  tumor growth vs untreated control: significant reduction in tumor growth
[8]; 15 doses, tumor allograft
  dosage sufficient to inhibit tumor growth without adverse systemic toxicity: 10 mg/kg
A2780 cells [9]
  transcription of mitochondrially encoded OXPHOS genes (ND2, CYB, Atpase6): decrease in the transcription
A2780 cells [10]; 50 nM
  cells accumulated at the sub G0/G1 stage: ~60%
A2780 cells [10]; 10, 50, 75 nM
  cell cycle arrest: no notable cell cycle arrest
PA1 cells [11]; 40 nM
  time at which ROS production was induced: 10 min
PA1 cells [11]; 50 nM
  time at which ROS production was induced: ≤ 10 min
[12]; [22]
  Cmax: 98.4 µM
  Tmax: 8 h
[12]; [23]
  Cmax: 55.2 µM
  Tmax: 2 h
  half-life: 3 h
[12]; intraperitoneal
  presence in plasma until: > 12 h
[12]; oral
  presence in plasma until: > 12 h
[12]; oral, ST03 10 mg/kg, curcumin 20 mg/kg
  bioavailability compared to curcumin: ~14 fold
[12]; route not given
  detectable in plasma: up to 12 h
PA1 cells [13]
  transcription of mitochondrially encoded OXPHOS genes (ND2, CYB, Atpase6): decrease in the transcription
[14]; ST03 post-treatment
  histopathology of kidney, liver and spleen (H&E): no pathological changes
[14]; end of study
  RBC count: No significant change
  WBC count vs control group: increase in the number of WBCs
[14]; pre- and post-treatment animals, 10 mg/kg b.wt
  body weight: no notable weight reduction
[14]; serum, end of study
  ALT level: No significant change
  AST level: No significant change
  urea level: No significant change
A2780 cells [15]
  JC1 green population (mitochondrial damage): increase in the green population
EAC tumor tissue
  proliferating cells (PCNA staining) in tumor: reduction in proliferating cells
  tumor cells in H&E stained tumor vs control tissue: significant reduction of tumor cells
EAC tumor tissue; western blot
  Bcl2 in tumor extract: up-regulation
A2780 cells [5]; 20 mM ST03 as printed, 20 nM
  time to peak ROS levels: 1 h
[16]; 10 mg/kg b.wt
  pre and post-treatment compared with post-treatment alone: better results than post-treatment alone
[16]; pre-treatment with 15 alternate doses of 10 mg/kg b.wt, then post-treatment
  tumor growth vs controls: significant reduction in tumor growth
A2780
  cytotoxicity relative to curcumin: 100 fold
MCF7
  IC50 rank among breast cancer cell lines: least IC50
A2780 cells [17]
  p53 expression: upregulation
A2780 cells [17]; 40 nM
  Bax expression: increase
  Bcl2 expression: significant decrease
A2780 cells [17]; increasing concentrations
  Cytochrome C: increase
A2780 cells [18]
  time at which the histogram shifted (ROS production): 30 min
PA1 cells [19]
  p53 expression: upregulation
PA1 cells [19]; 40 nM
  Bax expression: increase
  Bcl2 expression: significant decrease
  MMP1 expression: significant decrease
PA1 cells [19]; increasing concentrations
  Cytochrome C: increase
[1]
  potency relative to curcumin: ~100 fold
  selectivity of toxicity, cancer cells vs normal cells: selectively induces toxicity in cancer cells compared to normal cells
PA-1 cells
  cytotoxicity on PA-1 compared with A2780: better cytotoxicity on PA-1 cells
  cytotoxicity relative to curcumin: 100 fold
[20]
  IC50: 166 to 301 nM
PA1 cells [21]
  JC1 green population (mitochondrial damage): increase in the green population

## COc1cc(/C=C/C(=O)CC(=O)/C=C/c2ccc(O)c(OC)c2)ccc1O [curcumin, reference compound]
[12]; [24]
  Cmax: 2.7 µM
  Tmax: 3 h
[12]; [25]
  Cmax: 13.7 µM
  Tmax: 0.25 h
tumor
  dosage with antitumor activity in vivo: 800 mg/kg of body weight
[1]
  potency range: ~10000 nM
Xenograft models
  effective dosage in xenograft models: 50 mg/kg b.wt
